Measurements from ChEMBL document CHEMBL1287651, “Synthesis and in vitro antibacterial activity of fluoroquinolone derivatives containing 3-(N'-alkoxycarbamimidoyl)-4-(alkoxyimino) pyrrolidines” (2010).

What was measured:
Assay type in all cases: functional
[1] = tested on: Staphylococcus epidermidis; assay: Antibacterial activity against methicillin-sensitive Staphylococcus epidermidis 09-6 after 18 to 24 hrs by twofold serial dilution method
Procedure, shortened: (§1)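 Standard twofold serial agar dilution method on agar media for MIC determination. Screened against representative Gram-positive and Gram-negative strains. Levofloxacin and GMFX served as control drugs.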

[2] = tested on: Staphylococcus epidermidis; assay: Antibacterial activity against methicillin-resistant Staphylococcus epidermidis 09-2 after 18 to 24 hrs by twofold serial dilution method; procedure, shortened: as §1
[3] = tested on: Staphylococcus epidermidis; assay: Antibacterial activity against methicillin-resistant Staphylococcus epidermidis 09-3 after 18 to 24 hrs by twofold serial dilution method; procedure, shortened: as §1
Klebsiella pneumoniae [4] = assay: Antibacterial activity against Klebsiella pneumoniae 09-21 after 18 to 24 hrs by twofold serial dilution method
Procedure, shortened: (§2)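 MIC determined by the standard twofold serial dilution method on agar media, screening against Gram-positive and Gram-negative strains. Levofloxacin and gemifloxacin were run alongside as reference drugs.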

Klebsiella pneumoniae [5] = assay: Antibacterial activity against Klebsiella pneumoniae 09-22 after 18 to 24 hrs by twofold serial dilution method; procedure, shortened: as §2
Enterococcus faecalis [6] = assay: Antibacterial activity against Enterococcus faecalis 08-12 after 18 to 24 hrs by twofold serial dilution method; procedure, shortened: as §2
Escherichia coli [7] = assay: Antibacterial activity against Escherichia coli ATCC 25922 after 18 to 24 hrs by twofold serial dilution method; procedure, shortened: as §2
Klebsiella pneumoniae [8] = assay: Antibacterial activity against Klebsiella pneumoniae 09-23 after 18 to 24 hrs by twofold serial dilution method; procedure, shortened: as §2
Streptococcus pneumoniae [9] = assay: Antibacterial activity against Streptococcus pneumoniae 08-4 after 18 to 24 hrs by twofold serial dilution method; procedure, shortened: as §2
Escherichia coli [10] = assay: Antibacterial activity against Escherichia coli 08-22 after 18 to 24 hrs by twofold serial dilution method; procedure, shortened: as §2
Escherichia coli [11] = assay: Antibacterial activity against Escherichia coli 08-21 after 18 to 24 hrs by twofold serial dilution method; procedure, shortened: as §2
Pseudomonas aeruginosa [12] = assay: Antibacterial activity against Pseudomonas aeruginosa 09-33 after 18 to 24 hrs by twofold serial dilution method; procedure, shortened: as §2
Streptococcus pneumoniae [13] = assay: Antibacterial activity against Streptococcus pneumoniae 08-2 after 18 to 24 hrs by twofold serial dilution method; procedure, shortened: as §2
Enterococcus faecium [14] = assay: Antibacterial activity against Enterococcus faecium 08-2 after 18 to 24 hrs by twofold serial dilution method; procedure, shortened: as §2
Pseudomonas aeruginosa [15] = assay: Antibacterial activity against Pseudomonas aeruginosa ATCC 27853 after 18 to 24 hrs by twofold serial dilution method; procedure, shortened: as §2
Enterococcus faecium [16] = assay: Antibacterial activity against Enterococcus faecium 08-7 after 18 to 24 hrs by twofold serial dilution method; procedure, shortened: as §2
Staphylococcus aureus [17] = assay: Antibacterial activity against methicillin-resistant Staphylococcus aureus 08-1 after 18 to 24 hrs by twofold serial dilution method; procedure, shortened: as §1
[18] = tested on: Staphylococcus epidermidis; assay: Antibacterial activity against methicillin-resistant Staphylococcus epidermidis 09-4 after 18 to 24 hrs by twofold serial dilution method; procedure, shortened: as §1
Staphylococcus aureus [19] = assay: Antibacterial activity against methicillin-sensitive Staphylococcus aureus 08-2 after 18 to 24 hrs by twofold serial dilution method; procedure, shortened: as §1
Enterococcus faecalis [20] = assay: Antibacterial activity against Enterococcus faecalis 08-10 after 18 to 24 hrs by twofold serial dilution method; procedure, shortened: as §2
Pseudomonas aeruginosa [21] = assay: Antibacterial activity against Pseudomonas aeruginosa 09-35 after 18 to 24 hrs by twofold serial dilution method; procedure, shortened: as §2
Pseudomonas aeruginosa [22] = assay: Antibacterial activity against Pseudomonas aeruginosa 09-32 after 18 to 24 hrs by twofold serial dilution method; procedure, shortened: as §2
Staphylococcus aureus [23] = assay: Antibacterial activity against Staphylococcus aureus ATCC […] after 18 to 24 hrs by twofold serial dilution method; procedure, shortened: as §2
Pseudomonas aeruginosa [24] = assay: Antibacterial activity against Pseudomonas aeruginosa 09-34 after 18 to 24 hrs by twofold serial dilution method; procedure, shortened: as §2
[25] = tested on: Staphylococcus epidermidis; assay: Antibacterial activity against methicillin-sensitive Staphylococcus epidermidis 09-3 after 18 to 24 hrs by twofold serial dilution method; procedure, shortened: as §1

Measured: MIC

CO/N=C1\CN(c2c(F)cc3c(=O)c(C(=O)O)cn(C4CC4)c3c2OC(F)F)CC1/C(N)=N\O (stereo not given)
128 mg/L: Escherichia coli [7] | Pseudomonas aeruginosa [15]
0.5 mg/L: [18]
0.25 mg/L: [1] | [3] | Staphylococcus aureus [19] | [25]
0.125 mg/L: Staphylococcus aureus [17] | Staphylococcus aureus [23]
4 mg/L: [2] | Streptococcus pneumoniae [9] | Streptococcus pneumoniae [13]
64 mg/L: Klebsiella pneumoniae [5]
> 128 mg/L: all other assays above

CO/N=C1\CN(c2c(F)cc3c(=O)c(C(=O)O)cn(CCF)c3c2F)CC1/C(N)=N\O (stereo not given)
0.5 mg/L: [18] | [25]
1 mg/L: [1] | [3] | Streptococcus pneumoniae [13] | Staphylococcus aureus [17] | Staphylococcus aureus [23]
> 128 mg/L: all other assays above

CCO/N=C1\CN(c2c(F)cc3c(=O)c(C(=O)O)cn(C4CC4)c3c2OC(F)F)CC1/C(N)=N\OC (stereo not given)
32 mg/L: Klebsiella pneumoniae [4] | Klebsiella pneumoniae [5] | Enterococcus faecalis [6] | Klebsiella pneumoniae [8] | Enterococcus faecalis [20]
16 mg/L: Escherichia coli [7]
0.125 mg/L: Staphylococcus aureus [23] | [25]
8 mg/L: Pseudomonas aeruginosa [15]
0.25 mg/L: [1] | [3] | Staphylococcus aureus [17] | [18] | Staphylococcus aureus [19]
64 mg/L: all other assays above
